According to paper PMC11966317 (ACS Omega, 2025):

What was measured:
CHO-hPD-L1 tumors = test: Tumor volume and body weight during treatment; assay type: in vivo, NOD/SCID mice; details: 10 mg/kg every 3 days, five doses, monitored every 3 days
Summary of the method: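 Mice bearing CHO-hPD-L1 tumours were randomised to PBS or the anti-PD-L1 antibody (n = 3 each). Either was given at 10 mg/kg via the tail vein every 3 days, five doses over a 14-day cycle. Tumour volume and body weight were recorded. Endpoint was tumour volume >1500 mm3 or maximum diameter >20 mm.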

[1] = system: heart, liver, spleen, lungs, and kidneys; test: HE staining of major organs after treatment; assay type: in vivo, NOD/SCID mice; details: kidneys after 10 mg/kg every 3 days, five doses

Atezolizumab: anti-PD-L1 monoclonal antibody
body weight versus PBS group (CHO-hPD-L1 tumors): no notable differences in body weight
histopathology of major organs (HE staining) [1]: No histopathological abnormalities
